Screening data: PubChem BioAssay, Johns Hopkins Ion Channel Center
A selection: hits, their analogues and other compounds. The true share with any hit is near 3.8%.
hERG protect = hERG (human) protection from proarrhythmic block. CHO-hERG, FluxOR thallium flux, dofetilide IC70 present. activation (rescue from dofetilide block), less the hit threshold, % at 10 µM. hit rate 0.51% among 310,000. AID 1511;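 active = activation above the mean of controls blocked by dofetilide plus 5 SD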;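 also: thallium influx through hERG after potassium depolarization seen as dye fluorescence rise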
Target sequence (Q12809 whole entry, looked up): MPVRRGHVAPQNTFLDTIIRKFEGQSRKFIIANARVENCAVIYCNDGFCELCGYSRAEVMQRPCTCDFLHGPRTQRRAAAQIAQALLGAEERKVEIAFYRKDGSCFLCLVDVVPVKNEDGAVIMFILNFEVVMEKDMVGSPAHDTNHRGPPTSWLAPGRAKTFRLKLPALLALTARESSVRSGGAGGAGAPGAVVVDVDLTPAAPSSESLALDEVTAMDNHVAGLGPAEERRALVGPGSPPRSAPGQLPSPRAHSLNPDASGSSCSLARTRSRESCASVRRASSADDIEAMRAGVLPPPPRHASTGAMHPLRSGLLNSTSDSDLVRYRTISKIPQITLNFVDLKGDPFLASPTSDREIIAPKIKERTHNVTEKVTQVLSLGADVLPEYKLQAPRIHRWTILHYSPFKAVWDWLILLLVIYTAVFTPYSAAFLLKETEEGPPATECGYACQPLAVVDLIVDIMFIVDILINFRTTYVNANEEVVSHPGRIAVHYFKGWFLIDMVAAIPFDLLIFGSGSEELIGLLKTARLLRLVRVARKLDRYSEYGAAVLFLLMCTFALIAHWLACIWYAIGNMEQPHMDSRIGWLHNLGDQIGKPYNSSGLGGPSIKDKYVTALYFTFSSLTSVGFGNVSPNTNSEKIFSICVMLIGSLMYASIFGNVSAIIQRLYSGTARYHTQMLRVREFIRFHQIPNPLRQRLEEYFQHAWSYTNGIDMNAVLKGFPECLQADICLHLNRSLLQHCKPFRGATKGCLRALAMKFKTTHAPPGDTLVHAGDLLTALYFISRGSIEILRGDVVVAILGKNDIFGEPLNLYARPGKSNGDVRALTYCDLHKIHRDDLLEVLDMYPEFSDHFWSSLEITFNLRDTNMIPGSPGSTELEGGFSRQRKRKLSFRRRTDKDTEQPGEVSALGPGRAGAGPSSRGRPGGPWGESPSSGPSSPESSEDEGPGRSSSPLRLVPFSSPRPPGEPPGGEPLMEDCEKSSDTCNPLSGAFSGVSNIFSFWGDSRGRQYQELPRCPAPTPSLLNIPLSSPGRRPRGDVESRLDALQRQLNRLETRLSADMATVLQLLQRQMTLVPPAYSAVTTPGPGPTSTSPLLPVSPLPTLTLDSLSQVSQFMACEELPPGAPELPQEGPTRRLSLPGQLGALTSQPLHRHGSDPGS
KCNQ1 pot = potentiates or activates the human KCNQ1 potassium channel | P51787 | CHO-K1 KCNQ1, thallium flux FluxOR fluorescence; hits give high values | B-score at 10 µM | hit rate 0.35% among 310,000 | AID 2648;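 active = fluorescence ratio B-score, a plate-corrected score, at least three library SD, with initial intensity B-score within 5 SD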
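assay system = KCNQ1-transfected CHO-K1 cells | medium = assay buffer with matched DMSO | probe or stimulus = depolarizing K+/Tl+ stimulus, K2SO4 and Tl2SO4 each 12.5 mM in 5x stock | dosing = single dose | incubation = dye 90 min, compound 20 min, room temperature | detection = kinetic FluxOR fluorescence, 10 s baseline plus 110 s post-stimulus | evaluation = ratio B score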
KCNQ1 inh = inhibitors of human KCNQ1 potassium channel; P51787; hit rate 1.3% among 310,000; AID 2642; B-score at 10 µM; CHO-K1 KCNQ1, FluxOR thallium flux fluorescence; hits give high values;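 active = compounds whose thallium flux B-score, printed positive for inhibition, exceeds three library SD while starting fluorescence stays within three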;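 also: channel opened by potassium depolarization with thallium stimulus after 20 min compound exposure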
KCNK3 block = human KCNK3 channel inhibition, primary screen. O14649. CHO-KCNK3 thallium flux, FluxOR fluorescence; hits give low values. B-score at 10 µM. hit rate 0.84% among 340,000. AID 602410;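 active = B-score under library mean minus 4 SD, starting fluorescence ratio at most library mean plus 5 SD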;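 also: more negative B-score means stronger inhibition of thallium flux through KCNK3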
Kir21 inh = inhibitors of mouse Kir2.1 inward-rectifier potassium channel. hit rate 0.85% among 310,000. B-score at 10 µM. P35561. HEK293-Kir2.1, FluxOR thallium flux fluorescence; hits give low values;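 active = fluorescence ratio B-score at or below minus 3 SD of library scores, with starting-brightness B-score within 2 SD, cut at about -4.2 in these data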;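 also: channel flux triggered by added potassium and thallium sulfate stimulus; B-score of peak minus minimum fluorescence over baseline after thallium stimulus; more negative B-score means stronger Kir2.1 block with less thallium influx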
KCNK9 inh = inhibitors of human KCNK9 two-pore domain potassium channel. B-score at 10 µM. hit rate 1.2% among 310,000. AID 488922. HEK293 KCNK9, FluxOR thallium flux fluorescence; hits give low values. Q9NPC2;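 active = ratio B-score over 3 SD below the library mean, with starting fluorescence within 5 SD of its mean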;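 also: negative B-score means less thallium flux so channel inhibition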
Each line names hits and unclear results; the compound was inactive in the other large screens.

CC(C)c1nc2sc3c(=O)[nH]c(=S)[nH]c3c2c2c1CCCC2	none
CCOC(=O)C1CCN(c2ncnc3c2oc2ccccc23)CC1	KCNK3 block -9.9
CCOC(=O)c1c(NC(=O)Cn2nnc3ccccc32)sc2c1CCC(C)C2 (stereo not drawn)	none
O=C(O)c1cc([N+](=O)[O-])ccc1NCCCc1ccccc1	KCNQ1 inh 6
CC(=O)C[C@H]1c2ccccc2S(=O)(=O)N1c1ccccc1	none
CN(CC(=O)NCCc1ccc(F)cc1)Cc1cccc(Cl)c1	Kir21 inh -7.3
COc1ccccc1Nc1c2ccccc2nc2ccccc12	Kir21 inh -4.97
C[C@@H](NC(=O)c1nc[nH]c1C(=O)NCC(=O)OCc1ccccc1)c1ccccc1	none
COc1ccc(NC(=O)CN(C)C(C)C(=O)NC(=O)NC2CCCCC2)cc1 (stereo not drawn)	none
CC(=O)c1cccc(NC(=S)NCc2ccccc2)c1	none
COc1ccc(S(=O)(=O)Nc2ccc(O)c3ccccc23)cc1	hERG protect 5.1
COc1cc(F)c(S(=O)(=O)N2CCOc3ccccc32)cc1OC	Kir21 inh -5.3
O=C(c1cccc(S(=O)(=O)N2CCc3ccccc3C2)c1)N1CCN(c2ccccc2)CC1	none
COc1ccc(Cl)cc1-c1n[nH]c(=S)n1Cc1ccccc1	Kir21 inh -4.3
CCOC(=O)c1cc2c(=O)n3cccc(C)c3nc2n(Cc2ccco2)c1=NC(=O)c1cccnc1	none (no result: hERG protect, KCNQ1 pot, KCNQ1 inh, Kir21 inh, KCNK9 inh)
CN(C1=C(N2CCCCC2)C(=O)c2ccccc2C1=O)c1ccccc1	KCNK9 inh -15
CCOc1ccc(OCCNC(=O)c2cc(C3CC3)nc3c2cnn3C(C)C)cc1	KCNK3 block -8.9 (no result: hERG protect, KCNQ1 pot, KCNQ1 inh, Kir21 inh, KCNK9 inh)
O=C(NCC1(c2ccccc2)CCCC1)c1ccccc1Br	Kir21 inh -5.3
CC1CC(C)CN(c2ncc3c(n2)CC(c2ccc(Cl)cc2)CC3=O)C1 (stereo not drawn)	KCNQ1 inh 6
CC(O)Cc1cn([C@@H](CCCCN)C(=O)N2CCNCC2)nn1 (stereo partly drawn)	KCNQ1 pot 19
COc1ccccc1Nc1nc(-c2ccccc2)nc2ccccc12	KCNK9 inh -7.17
COc1ccccc1CN(C)C(=O)c1cccc(S(=O)(=O)N2CCCc3ccccc32)c1	none (no result: hERG protect, KCNQ1 pot, KCNQ1 inh, Kir21 inh, KCNK9 inh)
NC(=O)c1ncn([C@@H]2O[C@H](CNC(=O)[C@H](N)CSCc3ccccc3)[C@@H](O)[C@H]2O)n1	none (no result: hERG protect, KCNQ1 pot, KCNQ1 inh, Kir21 inh, KCNK9 inh)
Nc1nnc(SCc2ccc([N+](=O)[O-])cc2)s1	none
CC(C)NC(=O)c1onc(CSc2ccc(Cl)cc2)c1C(=O)O	none
O=C(Cc1cccc(C(F)(F)F)c1)OCN1C(=O)c2ccccc2C1=O	none
Cc1ccc(C2NC(c3ccc(C)cc3)C(C)C(=O)C2C)cc1 (stereo not drawn)	KCNK9 inh -7
O=c1[nH]c2ccc([N+](=O)[O-])cc2nc1/C=C(\O)c1ccccc1	none
N#C/C(=C\c1ccc(-c2ccccc2[N+](=O)[O-])o1)C(=O)Nc1nc(-c2cccs2)cs1	hERG protect 12
CC(C)(C)c1cc(-c2n[nH]c(=S)n2-c2ccccc2F)n[nH]1	hERG protect 9.1
CC(NC(=S)NC(=O)c1ccccc1Br)c1ccccc1 (stereo not drawn)	KCNQ1 pot 8
COC(=O)c1ccc(C(C(=O)NC2CCCCC2)N(C(=O)Cc2cccs2)C2CC2)cc1 (stereo not drawn)	KCNQ1 inh 6
CC1CCCC(C)N1C(=O)COC(=O)c1ccccc1O (stereo not drawn)	none (no result: hERG protect, KCNQ1 pot, KCNQ1 inh, Kir21 inh, KCNK9 inh)
Cc1cc(C)cc(C(=O)NCC(=O)N2CCN(C(c3ccccc3)c3ccccc3)CC2)c1	KCNQ1 inh 6
CC(=O)Nc1cccc(C(=O)OC(C(=O)c2ccc(C)cc2)c2ccccc2)c1 (stereo not drawn)	none
O=C(CC(=O)c1cc(Cl)ccc1O)c1ccccc1	KCNQ1 pot 18
CCN(CC)C(=O)[C@H]1CC(CC(=O)NCC23CC4CC(CC(C4)C2)C3)C(=O)N2CCc3c([nH]c4ccc(OC)cc34)[C@]12C (stereo partly drawn)	none (no result: hERG protect, KCNQ1 pot, KCNQ1 inh, Kir21 inh, KCNK9 inh)
CC1=C(C(=O)OC2CCCC2)C(c2ccc(C)o2)C2=C(CC(c3cccs3)CC2=O)N1 (stereo not drawn)	KCNQ1 inh 8
CNc1nc(Nc2ccc(C(C)=O)cc2)nc(OC(C(F)(F)F)C(F)(F)F)n1	none
